Non-standard residues stand in square brackets, D forms with d. Residues, ends and D or L forms follow the SMILES beside them. *: point of attachment. dNva(5-oxo-5-(4-MeOPh)) = COc1ccc(C(=O)CC[C@@H](N)C(=O)O)cc1; Triazol3yl(1,2,4-5-NH2) = Nc1nc(*)n[nH]1; dPhe(4-Cl) = N[C@H](Cc1ccc(Cl)cc1)C(=O)O; d2Nal = N[C@H](Cc1ccc2ccccc2c1)C(=O)O; Lys(iPr) = CC(C)NCCCC[C@H](N)C(=O)O; d3Pal = N[C@H](Cc1cccnc1)C(=O)O; Nicotinoyl = O=C(c1cccnc1)*; dOrn = NCCC[C@@H](N)C(=O)O; Orn = NCCC[C@H](N)C(=O)O
Legend:
[1] = Retention time of the compound; format: ADME
How it was run: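 Peptide (0.5 mg/mL, 10 μL) was loaded in TEAP pH 7.0/CH3CN (76/24), acidified with H3PO4 where insoluble. Elution used a 30-48% CH3CN gradient over 30 min at 1.5 mL/min. Retention time is reported in minutes.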

[2] = biological target: T1, Gonadotropin-releasing hormone receptor (Homo sapiens, UniProt P30968); assay: The binding affinity towards Gonadotropin-releasing hormone receptor
T1 sequence (P30968 whole entry): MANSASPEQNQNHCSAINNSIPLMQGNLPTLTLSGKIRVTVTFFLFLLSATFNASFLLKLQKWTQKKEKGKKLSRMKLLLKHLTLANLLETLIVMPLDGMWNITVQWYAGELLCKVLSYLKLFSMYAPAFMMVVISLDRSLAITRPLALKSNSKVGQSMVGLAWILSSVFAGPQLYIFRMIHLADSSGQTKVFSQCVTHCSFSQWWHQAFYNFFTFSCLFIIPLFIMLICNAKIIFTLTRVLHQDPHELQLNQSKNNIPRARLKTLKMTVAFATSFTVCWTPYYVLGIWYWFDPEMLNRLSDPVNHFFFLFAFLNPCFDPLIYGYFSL

SMILES | RT [1] [min] | Kd [2] [nM]
CC(=O)N[C@H](Cc1ccc2ccccc2c1)C(=O)N[C@H](Cc1ccc(Cl)cc1)C(=O)N[C@H](Cc1cccnc1)C(=O)N[C@@H](CO)C(=O)N[C@@H](CCCCNc1n[nH]c(N)n1)C(=O)N[C@H](CCCCNc1n[nH]c(N)n1)C(=O)N[C@@H](CC(C)C)C(=O)N[C@@H](CCCCNC(C)C)C(=O)N1CCC[C@H]1C(=O)NCC(N)=O | 5.53 | 0.86
CC(=O)N[C@H](Cc1ccc2ccccc2c1)C(=O)N[C@H](Cc1ccc(Cl)cc1)C(=O)N[C@H](Cc1cccnc1)C(=O)N[C@@H](CO)C(=O)N[C@@H](CCCCNC(=O)c1cccnc1)C(=O)N[C@H](CCCCNC(=O)c1cccnc1)C(=O)N[C@@H](CC(C)C)C(=O)N[C@@H](CCCCNC(C)C)C(=O)N1CCC[C@H]1C(=O)N[C@H](C)C(N)=O (Ac-[d2Nal][dPhe(4-Cl)][d3Pal]SK(Nicotinoyl)[dK](Nicotinoyl)L[Lys(iPr)]P[dA]-NH2) | 13.6 | 0.35
COc1ccc(C(=O)CC[C@@H](NC(=O)[C@H](CCCN=C(N)N)NC(=O)[C@H](CO)NC(=O)[C@@H](Cc2cccnc2)NC(=O)[C@@H](Cc2ccc(Cl)cc2)NC(=O)[C@@H](Cc2ccc3ccccc3c2)NC(C)=O)C(=O)N[C@@H](CC(C)C)C(=O)N[C@@H](CCCN=C(N)N)C(=O)N2CCC[C@H]2C(=O)N[C@H](C)C(N)=O)cc1 (Ac-[d2Nal][dPhe(4-Cl)][d3Pal]SR[dNva(5-oxo-5-(4-MeOPh))]LRP[dA]-NH2) | 22.8 | 0.67
CC(=O)N[C@H](Cc1ccc2ccccc2c1)C(=O)N[C@H](Cc1ccc(Cl)cc1)C(=O)N[C@H](Cc1cccnc1)C(=O)N[C@@H](CO)C(=O)N[C@@H](CCCNC(=N)N)C(=O)N[C@H](Cc1cccnc1)C(=O)N[C@@H](CC(C)C)C(=O)N[C@@H](CCCNC(=N)N)C(=O)N1CCC[C@H]1C(=O)N[C@H](C)C(N)=O | 14.1 | 0.24

Continued, values first:

RT [1] [min] | Kd [2] [nM] | SMILES
7.08 | 0.48 | CC(=O)N[C@H](Cc1ccc2ccccc2c1)C(=O)N[C@H](Cc1ccc(Cl)cc1)C(=O)N[C@H](Cc1cccnc1)C(=O)N[C@@H](CO)C(=O)N[C@@H](CCCCNc1n[nH]c(N)n1)C(=O)N[C@H](CCCCNc1n[nH]c(N)n1)C(=O)N[C@@H](CC(C)C)C(=O)N[C@@H](CCCCNC(C)C)C(=O)N1CCC[C@H]1C(=O)N[C@H](C)C(N)=O (Ac-[d2Nal][dPhe(4-Cl)][d3Pal]SK(Triazol3yl(1,2,4-5-NH2))[dK](Triazol3yl(1,2,4-5-NH2))L[Lys(iPr)]P[dA]-NH2)
6.2 | 0.21 | CC(=O)N[C@H](Cc1ccc2ccccc2c1)C(=O)N[C@H](Cc1ccc(Cl)cc1)C(=O)N[C@H](Cc1cccnc1)C(=O)N[C@@H](CO)C(=O)N[C@@H](CCCNc1n[nH]c(N)n1)C(=O)N[C@H](CCCNc1n[nH]c(N)n1)C(=O)N[C@@H](CC(C)C)C(=O)N[C@@H](CCCCNC(C)C)C(=O)N1CCC[C@H]1C(=O)N[C@H](C)C(N)=O (Ac-[d2Nal][dPhe(4-Cl)][d3Pal]S[Orn](Triazol3yl(1,2,4-5-NH2))[dOrn](Triazol3yl(1,2,4-5-NH2))L[Lys(iPr)]P[dA]-NH2)

From ChEMBL document CHEMBL1125357, “Gonadotropin-releasing hormone antagonists with N omega-triazolylornithine, -lysine, or -p-aminophenylalanine residues at positions 5 and 6” (J Med Chem, 1992)
